{
  "source": "ChEMBL document CHEMBL1148336",
  "about": "“3-Aminopyrazole inhibitors of CDK2/cyclin A as antitumor agents. 1. Lead finding” (J Med Chem, 2004)",
  "key": {"Rattus norvegicus [1]": {"test_system": "Rattus norvegicus", "assay": "In vivo maximum time required for clearance of compound after oral (po) administration at a dose of 10 mg/kg was measured in rats", "type": "ADME, organism-based", "parameters": "dose 10 mg/kg, route oral", "outline": "(§1)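 Male Sprague Dawley rats (~270), fasted overnight, received a single iv or oral dose in PEG400, 4% Tween 80/dextrose (60:40), three rats per route. Jugular/catheter blood was drawn predose and at 5, 15 and 30 min and 1, 2, 4, 6 and 24 h, and plasma was analysed by LC/MS/MS. Analysis was noncompartmental: Cmax/Tmax observed, AUC by linear trapezoidal rule, and F from dose-normalized oral/iv AUC.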"}, "[2]": {"assay": "Total body clearance was evaluated for the compound after i.v. administration at a dose of 5 mg/kg was measured in rats", "type": "ADME, organism-based", "parameters": "dose 5 mg/kg, route intravenous", "conditions": "rat, in vivo, iv", "outline": "as §1"}, "Rattus norvegicus [3]": {"test_system": "Rattus norvegicus", "assay": "In vivo area under curve was determined for the compound after oral (po) administration at a dose of 10 mg/kg in rats", "type": "ADME, organism-based", "parameters": "dose 10 mg/kg, route oral", "outline": "as §1"}, "Rattus norvegicus [4]": {"test_system": "Rattus norvegicus", "assay": "Maximal concentration in male Sprague-Dawley rats after 5 mg/kg intravenous dose", "type": "ADME, organism-based", "parameters": "dose 5 mg/kg, route intravenous", "conditions": "in vivo", "outline": "as §1"}, "Rattus norvegicus [5]": {"test_system": "Rattus norvegicus", "assay": "Maximal concentration in male Sprague-Dawley rats after 10 mg/kg oral dose", "type": "ADME, organism-based", "parameters": "dose 10 mg/kg, route oral", "conditions": "in vivo", "outline": "as §1"}, "[6]": {"assay": "In vivo retention time was evaluated for the compound after i.v. administration at a dose of 5 mg/kg was measured in rats", "type": "ADME, organism-based", "parameters": "dose 5 mg/kg, route intravenous", "conditions": "rat, iv", "outline": "as §1"}, "Rattus norvegicus [7]": {"test_system": "Rattus norvegicus", "assay": "In vivo half-life period for compound after i.v. administration at a dose of 5 mg/kg was measured in rats", "type": "ADME, organism-based", "parameters": "dose 5 mg/kg, route intravenous", "conditions": "iv", "outline": "as §1"}, "[8]": {"assay": "Solubility of compound was determined in buffer at a pH of 7", "type": "physicochemical", "conditions": "pH 7", "outline": "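Nonequilibrium turbidimetric solubility. 10 mM DMSO stock was diluted into pH 7 buffer (2.5% DMSO), and turbidity was read at 50 and 250 μM. Solubility is the average of the highest clear and lowest turbid concentrations.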"}, "Casein kinase II": {"target": "Casein kinase II (Homo sapiens, UniProt P19784+P67870+P68400)", "assay": "Inhibition of Casein kinase 2", "type": "protein-complex assay", "outline": "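33P-γ-ATP/ATP at 2Km, substrate 5Km, 1% DMSO, 3-fold dilutions from 10 μM, 30–90 min at room temperature. Phosphorylated substrate counted by SPA. Four-parameter logistic IC50, mean of at least two experiments.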"}, "[9]": {"target": "Cyclin-dependent kinase 5/CDK5 activator 1 (Homo sapiens, UniProt Q00535)", "sequence (Q00535 whole entry)": "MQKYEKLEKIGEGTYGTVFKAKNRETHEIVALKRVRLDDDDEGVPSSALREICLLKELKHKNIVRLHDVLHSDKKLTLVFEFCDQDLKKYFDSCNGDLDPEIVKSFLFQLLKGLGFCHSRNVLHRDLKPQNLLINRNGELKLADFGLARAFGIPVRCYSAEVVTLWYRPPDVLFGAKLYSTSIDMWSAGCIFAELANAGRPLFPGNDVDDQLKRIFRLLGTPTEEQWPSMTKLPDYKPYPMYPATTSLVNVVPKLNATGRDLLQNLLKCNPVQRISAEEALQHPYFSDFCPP", "sequence (Q15078 whole entry, further chain)": "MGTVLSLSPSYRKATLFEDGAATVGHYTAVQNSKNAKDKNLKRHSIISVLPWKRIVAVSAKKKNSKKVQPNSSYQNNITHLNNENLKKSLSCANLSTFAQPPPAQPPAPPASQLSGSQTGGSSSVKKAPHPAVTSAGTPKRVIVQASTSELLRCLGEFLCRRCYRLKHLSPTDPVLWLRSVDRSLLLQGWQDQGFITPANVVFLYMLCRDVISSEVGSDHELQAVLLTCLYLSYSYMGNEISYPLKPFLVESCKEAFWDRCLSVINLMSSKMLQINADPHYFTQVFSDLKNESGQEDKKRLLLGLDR", "assay": "Inhibition of Cyclin-dependent kinase 5-p35nck5a", "type": "protein-complex assay", "outline": "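Recombinant CDK5/p25 expressed in insect cells, used at 4 nM with histone H1 substrate (5Km) and ATP/33P-γ-ATP (2Km). Run in Tris-HCl pH 7.4 buffer with MgCl2 and DTT, 1% DMSO, for 30–90 min at room temperature. 3-fold dilutions from 10 to 0.0015 μM. Product captured on streptavidin SPA beads and counted.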"}, "[10]": {"target": "Inhibitor of nuclear factor kappa-B kinase subunit beta (Homo sapiens, UniProt O14920)", "assay": "Inhibition of I-kappa-B-kinase beta activity", "outline": "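ATP/33P-γ-ATP 2Km, substrate 5Km, 1% DMSO, 10–0.0015 μM compound, 30–90 min at room temperature. SPA detection.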"}, "[11]": {"target": "Insulin-like growth factor 1 receptor (Homo sapiens, UniProt P08069)", "assay": "Inhibition of Insulin-like growth factor I receptor", "outline": "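IGF1R (6 nM, insect-cell recombinant) phosphorylating IRStide in 50 mM Hepes pH 7.5, 3 mM MnCl2, 1 mM DTT, 3 μM NaVO3. 33P-ATP mix at 2Km, substrate 5Km, 1% DMSO. Compound in 3-fold series from 10 μM, 30–90 min at room temperature. SPA counting.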"}, "Insulin receptor": {"target": "Insulin receptor (Homo sapiens, UniProt P06213)", "sequence (P06213 28-758 limits assumed)": "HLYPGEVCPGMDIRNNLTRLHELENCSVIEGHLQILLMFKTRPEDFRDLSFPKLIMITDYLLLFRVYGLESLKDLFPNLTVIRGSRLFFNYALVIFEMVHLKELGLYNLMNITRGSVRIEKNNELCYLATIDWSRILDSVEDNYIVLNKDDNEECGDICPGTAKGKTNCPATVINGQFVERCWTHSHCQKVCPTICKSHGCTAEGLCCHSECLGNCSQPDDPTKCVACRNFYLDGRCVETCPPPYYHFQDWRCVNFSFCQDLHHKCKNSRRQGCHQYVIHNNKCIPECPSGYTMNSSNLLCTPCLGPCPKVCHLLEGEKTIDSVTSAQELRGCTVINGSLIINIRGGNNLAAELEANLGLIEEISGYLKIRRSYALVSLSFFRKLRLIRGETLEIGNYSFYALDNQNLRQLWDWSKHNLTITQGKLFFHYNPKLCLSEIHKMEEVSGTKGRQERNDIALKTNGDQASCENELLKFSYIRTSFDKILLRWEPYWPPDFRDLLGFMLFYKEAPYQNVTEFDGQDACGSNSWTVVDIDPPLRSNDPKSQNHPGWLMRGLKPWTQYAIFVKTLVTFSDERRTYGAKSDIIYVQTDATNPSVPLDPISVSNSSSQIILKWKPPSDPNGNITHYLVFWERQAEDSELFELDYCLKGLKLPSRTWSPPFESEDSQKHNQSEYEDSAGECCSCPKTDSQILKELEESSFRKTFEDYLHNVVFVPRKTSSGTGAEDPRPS", "sequence (P06213 763-1382 limits assumed)": "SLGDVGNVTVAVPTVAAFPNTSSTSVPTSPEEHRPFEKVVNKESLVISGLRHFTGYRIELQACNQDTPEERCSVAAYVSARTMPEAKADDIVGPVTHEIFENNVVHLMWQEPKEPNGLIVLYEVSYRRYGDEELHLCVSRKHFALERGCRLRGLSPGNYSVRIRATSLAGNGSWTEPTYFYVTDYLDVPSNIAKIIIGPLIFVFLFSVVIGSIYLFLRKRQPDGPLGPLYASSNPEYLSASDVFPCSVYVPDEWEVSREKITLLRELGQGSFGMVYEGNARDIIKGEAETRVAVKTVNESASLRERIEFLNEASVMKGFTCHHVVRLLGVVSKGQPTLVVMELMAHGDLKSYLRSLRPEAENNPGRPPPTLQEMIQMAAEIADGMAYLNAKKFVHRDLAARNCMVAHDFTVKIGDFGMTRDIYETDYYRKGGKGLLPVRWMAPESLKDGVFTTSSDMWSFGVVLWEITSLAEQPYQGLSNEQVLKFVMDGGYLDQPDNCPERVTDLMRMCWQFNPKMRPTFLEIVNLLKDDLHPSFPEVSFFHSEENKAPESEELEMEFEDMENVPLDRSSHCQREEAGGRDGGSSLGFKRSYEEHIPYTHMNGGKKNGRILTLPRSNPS", "assay": "Inhibition of IR kinase activity", "outline": "(§2)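 Radiometric kinase assay. Enzyme (0.7–100 nM) and substrate (5Km) incubated with ATP/33P-γ-ATP (2Km) and compound serially diluted 3-fold from 10 to 0.0015 μM, 1% DMSO, 30–90 min at room temperature. Product separated by SPA, Dowex or phosphocellulose filter, then counted.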"}, "[12]": {"target": "Mast/stem cell growth factor receptor Kit (Homo sapiens, UniProt P10721)", "assay": "Inhibition of KIT kinase activity", "outline": "as §2"}, "[13]": {"target": "Mitogen-activated protein kinase 14 (Homo sapiens, UniProt Q16539)", "assay": "Inhibition of Mitogen-activated protein kinase p38 alpha", "outline": "as §2"}, "[14]": {"target": "Mitogen-activated protein kinase 1 (Homo sapiens, UniProt P28482)", "assay": "Inhibition of Mitogen-activated protein kinase 1 activity", "outline": "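ERK-2 at 3 nM (insect-cell recombinant) with MBP in Tris-HCl pH 7.4 10 mM, MgCl2 10 mM, DTT 7.4 mM. ATP/33P-γ-ATP 2Km, substrate 5Km, 1% DMSO, 10 to 0.0015 μM compound, 30–90 min at room temperature. Dowex resin (formate, pH 3) removed free ATP; supernatant counted.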"}, "[15]": {"target": "Serine/threonine-protein kinase PLK1 (Homo sapiens, UniProt P53350)", "assay": "Inhibition of PLK1 kinase", "outline": "as §2"}, "[16]": {"target": "RAC-alpha serine/threonine-protein kinase (Homo sapiens, UniProt P31749)", "sequence (P31749 whole entry)": "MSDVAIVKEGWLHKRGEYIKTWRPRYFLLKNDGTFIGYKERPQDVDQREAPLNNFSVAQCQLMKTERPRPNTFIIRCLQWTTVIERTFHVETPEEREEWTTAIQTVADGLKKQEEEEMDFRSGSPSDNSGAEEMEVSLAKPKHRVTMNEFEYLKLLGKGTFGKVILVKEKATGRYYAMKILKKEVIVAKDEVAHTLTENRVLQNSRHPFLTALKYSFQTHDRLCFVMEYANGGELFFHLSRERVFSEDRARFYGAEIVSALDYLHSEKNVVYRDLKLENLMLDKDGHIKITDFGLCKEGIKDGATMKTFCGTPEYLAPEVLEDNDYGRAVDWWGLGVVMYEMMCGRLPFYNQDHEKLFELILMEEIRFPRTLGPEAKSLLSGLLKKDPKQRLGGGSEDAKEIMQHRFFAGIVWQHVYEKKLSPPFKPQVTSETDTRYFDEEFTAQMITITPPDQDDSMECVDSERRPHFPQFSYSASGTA", "assay": "Inhibition of Protein kinase B (Akt-1)", "outline": "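Recombinant AKT-1 (insect cells), 5 nM, with AKTtide in 10 mM Tris-HCl pH 7.4, 10 mM MgCl2, 7.4 mM DTT. ATP/33P-γ-ATP at 2Km, substrate at 5Km, 1% DMSO. 3-fold dilutions from 10 μM, 30–90 min at room temperature. Dowex resin separation, supernatant radioactivity counted.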"}, "[17]": {"target": "Tyrosine-protein kinase Lyn (Homo sapiens, UniProt P07948)", "assay": "Inhibition of Protein tyrosine kinase Lyn", "outline": "as §2"}, "[18]": {"target": "Inhibitor of nuclear factor kappa-B kinase subunit epsilon (Homo sapiens, UniProt Q14164)", "assay": "Inhibition of IKKi (IKK epsilon) kinase activity", "outline": "as §2"}, "[19]": {"target": "Tyrosine-protein kinase ABL (Homo sapiens, UniProt P00519+P42684)", "assay": "Inhibition of V-abl tyrosine kinase (ABL)", "type": "protein assay", "outline": "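ABL at 1.2 nM, recombinant from insect cells, with MBP in 50 mM Hepes pH 7.5, 3 mM MgCl2, 3 mM MnCl2, 1 mM DTT, 3 μM NaVO3. 2Km ATP/33P-γ-ATP, 5Km substrate, 1% DMSO. 3-fold series from 10 μM, 30–90 min at room temperature. SPA readout.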"}, "[20]": {"target": "Vascular endothelial growth factor receptor 2 (Homo sapiens, UniProt P35968)", "assay": "Inhibition of VEGFR-2 kinase activity", "outline": "as §2"}, "[21]": {"target": "Vascular endothelial growth factor receptor 3 (Homo sapiens, UniProt P35916)", "assay": "Inhibition of Vascular endothelial growth factor receptor 3", "outline": "as §2"}, "[22]": {"target": "Tyrosine-protein kinase Lck (Homo sapiens, UniProt P06239)", "sequence (P06239 whole entry)": "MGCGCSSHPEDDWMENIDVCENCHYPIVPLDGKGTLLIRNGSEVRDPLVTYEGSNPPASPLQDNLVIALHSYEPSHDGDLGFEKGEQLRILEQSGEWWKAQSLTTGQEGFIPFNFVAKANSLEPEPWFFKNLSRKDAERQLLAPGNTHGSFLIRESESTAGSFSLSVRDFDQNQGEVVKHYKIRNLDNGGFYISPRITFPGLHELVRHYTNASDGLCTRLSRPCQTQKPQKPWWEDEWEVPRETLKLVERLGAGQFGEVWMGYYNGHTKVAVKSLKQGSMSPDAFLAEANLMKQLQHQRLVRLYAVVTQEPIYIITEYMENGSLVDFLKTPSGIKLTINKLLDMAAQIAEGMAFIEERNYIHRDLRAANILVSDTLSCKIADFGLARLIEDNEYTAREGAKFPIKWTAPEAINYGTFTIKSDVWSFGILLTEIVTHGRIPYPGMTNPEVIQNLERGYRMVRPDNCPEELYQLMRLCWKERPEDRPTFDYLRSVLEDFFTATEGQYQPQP", "assay": "Inhibition of p56 lck tyrosine kinase", "outline": "as §2"}, "[23]": {"target": "Serine/threonine-protein kinase PAK 4 (Homo sapiens, UniProt O96013)", "assay": "Inhibition of PAK4 kinase", "outline": "as §2"}, "[24]": {"target": "High affinity nerve growth factor receptor (Homo sapiens, UniProt P04629)", "assay": "Inhibition of Trk A kinase activity", "outline": "as §2"}, "Rattus norvegicus [25]": {"test_system": "Rattus norvegicus", "assay": "In vivo half-life period for compound after oral (po) administration at a dose of 10 mg/kg was measured in rats", "type": "ADME, organism-based", "parameters": "dose 10 mg/kg, route oral", "outline": "as §1"}, "[26]": {"target": "Hepatocyte growth factor receptor (Homo sapiens, UniProt P08581)", "sequence (P08581 whole entry)": "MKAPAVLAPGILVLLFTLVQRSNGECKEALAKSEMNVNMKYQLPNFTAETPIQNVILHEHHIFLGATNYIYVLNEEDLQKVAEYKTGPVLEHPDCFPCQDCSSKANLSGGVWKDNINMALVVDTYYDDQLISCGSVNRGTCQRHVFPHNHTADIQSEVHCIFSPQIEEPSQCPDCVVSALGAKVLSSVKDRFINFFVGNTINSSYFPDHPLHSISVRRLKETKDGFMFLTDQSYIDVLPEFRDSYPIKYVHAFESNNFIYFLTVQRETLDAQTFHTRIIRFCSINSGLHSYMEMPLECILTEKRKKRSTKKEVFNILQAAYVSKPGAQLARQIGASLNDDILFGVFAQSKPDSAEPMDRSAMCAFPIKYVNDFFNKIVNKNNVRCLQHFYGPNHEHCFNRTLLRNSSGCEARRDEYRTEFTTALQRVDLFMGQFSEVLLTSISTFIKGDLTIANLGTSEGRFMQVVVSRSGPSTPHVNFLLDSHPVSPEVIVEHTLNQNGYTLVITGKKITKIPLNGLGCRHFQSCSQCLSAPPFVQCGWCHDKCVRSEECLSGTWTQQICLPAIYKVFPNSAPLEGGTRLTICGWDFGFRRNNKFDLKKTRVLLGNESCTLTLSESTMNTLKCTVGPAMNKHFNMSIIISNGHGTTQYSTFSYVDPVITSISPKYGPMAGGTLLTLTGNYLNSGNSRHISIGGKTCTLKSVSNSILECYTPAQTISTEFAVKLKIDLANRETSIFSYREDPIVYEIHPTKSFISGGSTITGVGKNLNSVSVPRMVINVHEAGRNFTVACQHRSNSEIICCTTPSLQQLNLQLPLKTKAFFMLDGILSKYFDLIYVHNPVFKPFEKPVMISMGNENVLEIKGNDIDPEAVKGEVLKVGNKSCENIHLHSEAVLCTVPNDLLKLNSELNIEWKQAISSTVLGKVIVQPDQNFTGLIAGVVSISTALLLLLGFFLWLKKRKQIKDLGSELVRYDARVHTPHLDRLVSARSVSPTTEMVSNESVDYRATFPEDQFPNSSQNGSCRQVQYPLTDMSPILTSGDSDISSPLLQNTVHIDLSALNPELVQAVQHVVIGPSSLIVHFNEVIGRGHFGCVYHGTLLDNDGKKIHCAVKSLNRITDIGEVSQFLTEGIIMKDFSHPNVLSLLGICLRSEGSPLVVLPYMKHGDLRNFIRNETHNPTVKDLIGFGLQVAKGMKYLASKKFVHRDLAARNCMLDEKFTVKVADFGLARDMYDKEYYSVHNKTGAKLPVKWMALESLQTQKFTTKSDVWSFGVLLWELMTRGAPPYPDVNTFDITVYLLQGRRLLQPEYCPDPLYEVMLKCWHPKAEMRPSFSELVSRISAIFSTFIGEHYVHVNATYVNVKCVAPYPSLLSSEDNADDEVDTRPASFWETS", "assay": "Inhibition of MET kinase activity", "outline": "as §2"}, "[27]": {"target": "Aurora kinase A (Homo sapiens) (UniProt O14965)", "sequence (O14965 whole entry, looked up)": "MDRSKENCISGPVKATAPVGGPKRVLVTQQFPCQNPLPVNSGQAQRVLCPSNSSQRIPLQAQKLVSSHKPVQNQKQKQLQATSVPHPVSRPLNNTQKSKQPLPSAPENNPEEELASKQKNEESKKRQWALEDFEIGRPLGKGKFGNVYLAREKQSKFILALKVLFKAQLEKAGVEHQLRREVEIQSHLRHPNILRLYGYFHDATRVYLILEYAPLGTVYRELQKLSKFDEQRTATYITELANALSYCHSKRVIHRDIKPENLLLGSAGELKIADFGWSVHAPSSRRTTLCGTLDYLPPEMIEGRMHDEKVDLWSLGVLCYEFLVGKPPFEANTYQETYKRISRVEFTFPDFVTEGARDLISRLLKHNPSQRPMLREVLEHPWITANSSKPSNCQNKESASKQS", "assay": "Inhibition of Aurora kinase A"}},
  "data": [
    {"smiles": "O=C(Cc1ccc2ccccc2c1)Nc1cc(C2CC2)n[nH]1", "values": [
      {"measurement": "T max", "setting": "Rattus norvegicus [1]", "result": 1.39, "unit": "h"},
      {"measurement": "clearance", "setting": "[2]", "result": 13.5, "unit": "mL/min/kg"},
      {"measurement": "AUC total", "setting": "Rattus norvegicus [3]", "result": 38.18, "unit": "µM·h"},
      {"measurement": "Cmax", "setting": "Rattus norvegicus [4]", "result": 19.4, "unit": "µM"},
      {"measurement": "Cmax", "setting": "Rattus norvegicus [5]", "result": 9.63, "unit": "µM"},
      {"measurement": "MRT", "setting": "[6]", "result": 1.31, "unit": "h"},
      {"measurement": "T1/2", "setting": "Rattus norvegicus [7]", "result": 1, "unit": "h"},
      {"measurement": "solubility", "setting": "[8]", "result": 22, "unit": "µM"},
      {"measurement": "IC50", "setting": "Casein kinase II", "result": "> 10", "unit": "µM"},
      {"measurement": "IC50", "setting": "[9]", "result": 0.114, "unit": "µM"},
      {"measurement": "IC50", "setting": "[10]", "result": "> 10", "unit": "µM"},
      {"measurement": "IC50", "setting": "[11]", "result": "> 10", "unit": "µM"},
      {"measurement": "IC50", "setting": "Insulin receptor", "result": "> 10", "unit": "µM"},
      {"measurement": "IC50", "setting": "[12]", "result": "> 10", "unit": "µM"},
      {"measurement": "IC50", "setting": "[13]", "result": "> 10", "unit": "µM"},
      {"measurement": "IC50", "setting": "[14]", "result": 4.6, "unit": "µM"},
      {"measurement": "IC50", "setting": "[15]", "result": "> 10", "unit": "µM"},
      {"measurement": "IC50", "setting": "[16]", "result": "> 10", "unit": "µM"},
      {"measurement": "IC50", "setting": "[17]", "result": "> 10", "unit": "µM"},
      {"measurement": "IC50", "setting": "[18]", "result": "> 10", "unit": "µM"},
      {"measurement": "IC50", "setting": "[19]", "result": "> 10", "unit": "µM"},
      {"measurement": "IC50", "setting": "[20]", "result": "> 10", "unit": "µM"},
      {"measurement": "IC50", "setting": "[21]", "result": "> 10", "unit": "µM"},
      {"measurement": "IC50", "setting": "[22]", "result": "> 10", "unit": "µM"},
      {"measurement": "IC50", "setting": "[23]", "result": "> 10", "unit": "µM"},
      {"measurement": "IC50", "setting": "[24]", "result": "> 10", "unit": "µM"},
      {"measurement": "T1/2", "setting": "Rattus norvegicus [25]", "result": 2.38, "unit": "h"},
      {"measurement": "IC50", "setting": "[26]", "result": "> 10", "unit": "µM"},
      {"measurement": "IC50", "setting": "[27]", "result": "> 10", "unit": "µM"}
    ]}
  ]
}
